Laboratory results taken from PMC8360185 (Chembiochem, 2021).

System: FKBP12-NLuc or FKBP51-NLuc
Assay type: cell-based, human
Details: 1 µM Elacridar, 20 nM tracer 2b or 200 nM tracer 2c
Summary of the method: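 HEK293T cells expressing C-terminal FKBP-NanoLuc fusions were resuspended in Opti-MEM at 4.6×105 (transient) or 1.81×10^6 cells/mL (stable). Tracer was added from an eightfold stock, and test compound in DMSO was 1:2 serially diluted. Plates were incubated 2 h at 37 °C, then 15 min at RT. NanoGlo substrate (1:664) and extracellular NanoLuc inhibitor (1:2000) were added, with donor read at 450 nm and acceptor at 660 nm after 3 min.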

C=CC[C@@H]1/C=C(\C)C[C@H](C)C[C@H](OC)[C@H]2O[C@@](O)(C(=O)C(=O)N3CCCC[C@H]3C(=O)O[C@H](/C(C)=C/[C@@H]3CC[C@@H](O)[C@H](OC)C3)[C@H](C)[C@@H](O)CC1=O)[C@H](C)C[C@@H]2OC [FK506]
effect of Elacridar on NanoBRET activity: did not affect

COc1ccc(CC[C@@H](OC(=O)[C@@H]2CCCCN2C(=O)[C@H](c2cc(OC)c(OC)c(OC)c2)C2CCCCC2)c2cccc(OCCN3CCOCC3)c2)cc1OC [SAFit2]
effect of Elacridar on NanoBRET activity: did not affect
